{"data": "Experimental data of several laboratories", "cell line": "HepG2", "effect on": "cell growth or viability", "note": "Protocols differ between the studies behind these lines."}
{"SMILES": "Cn1cc2c3c1C(=O)C(NCCc1ccc(O)cc1)=CC3=NCC2", "technique": "MTT", "time": "72 h", "CC50 [µM]": 1}
{"SMILES": "O[C@@H](CNCCCC(F)(F)F)c1cc(Cl)cc2c1-c1ccc(Cl)cc1C2", "time": "48 h", "CC50 [µM]": 13.8}
{"SMILES": "Cn1nc2c(=O)n(C3CC3)cnc2c1[C@](O)(c1cnc(C(F)(F)F)c(Cl)c1)C(F)(F)F", "technique": "ATP luminescence", "CC50 [µM]": "> 50"}
{"SMILES": "COCC(=O)N1CCC[C@H](C(=O)NCc2nc(-c3ccc(C)cc3)cs2)C1", "technique": "ATP luminescence", "time": "96 h", "CC50 [µM]": "> 50"}
{"SMILES": "NC1=CC2=NCCc3c[nH]c(c32)C1=O", "technique": "MTT", "time": "72 h", "CC50 [µM]": 0.1}
{"SMILES": "CCOCC(=O)N1CCC[C@H](C(=O)NCc2nc(-c3ccccc3)cs2)C1", "technique": "ATP luminescence", "time": "96 h", "CC50 [µM]": "> 50"}
{"SMILES": "CCCCCCCNC[C@@H](O)c1cc(Cl)cc2c1-c1ccc(Cl)cc1C2", "time": "48 h", "CC50 [µM]": 5}
{"SMILES": "COCC(=O)N1CCC[C@H](C(=O)NCc2nc(-c3ccc(OC)cc3)cs2)C1", "technique": "ATP luminescence", "time": "96 h", "CC50 [µM]": "> 50"}
{"SMILES": "CC[C@@](N)(c1cnc(C(F)(F)F)c(Cl)c1)c1c2ncn(C3CC3)c(=O)c2nn1C", "technique": "ATP luminescence", "CC50 [µM]": "> 50"}
{"SMILES": "COC1=CC2=[N+](C)CCc3c[nH]c(c32)C1=O", "technique": "MTT", "time": "72 h", "CC50 [µM]": 12.5}
{"SMILES": "COCC(=O)N1CCC[C@@H](C(=O)NCc2nc(-c3ccccc3)cs2)C1", "technique": "ATP luminescence", "time": "96 h", "CC50 [µM]": "> 50"}
{"SMILES": "O=C1c2[nH]cc3c2C(=NCC3)c2c(-c3ccc(O)cc3)c[nH]c21", "technique": "MTT", "time": "72 h", "CC50 [µM]": 0.3}
{"SMILES": "CCCCCCNC[C@H](O)c1cc(Cl)cc2c1-c1ccc(Cl)cc1C2", "time": "48 h", "CC50 [µM]": 4.8}
{"SMILES": "COC(CNC1=CC2=NCCc3c[nH]c(c32)C1=O)c1c[nH]c2ccccc12 (stereo not drawn)", "technique": "MTT", "time": "72 h", "CC50 [µM]": 20}
{"SMILES": "O[C@@H](CN[C@H](COCC1CC1)Cc1ccccc1)c1cc(Cl)cc2c1-c1ccc(Cl)cc1C2", "time": "48 h", "CC50 [µM]": 13.8}
